Paper PMC8386104 (RSC Chemical Biology, 2020)
Bridge positions count the residues as written; N and C are the ends. Ends that are not written are not given here. Peptide text beside a SMILES is read from it.

Assays:
[1] = Stability of peptides in human serum; assay type: in vitro ADME; details: 25% (v/v) human serum, pH 7.5
Outline: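 Peptide (50 μM final) was held 0, 1, 2, 4, 8 and 24 h in 25% (v/v) human serum in PBS (pH 7.5). Serum proteins were precipitated with ACN containing 2% TFA. The full-length peptide peak (MS-confirmed) was quantified by RP-HPLC at 215 nm as a percentage of 0 h recovery. A PBS-only incubation served as control. Single experiment, three technical replicates.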

MDM2 = MDM2 (Homo sapiens, UniProt Q00987); assay: Fluorescence polarization competition, F-pDI:MDM2; assay type: binding; details: for IC50, inhibition of F-pDI:MDM2 interaction: fluorescence polarization, 10 nM F-pDI, 8 nM MDM2, Tris buffer, three technical replicates
Sequence of MDM2 (Q00987 whole entry): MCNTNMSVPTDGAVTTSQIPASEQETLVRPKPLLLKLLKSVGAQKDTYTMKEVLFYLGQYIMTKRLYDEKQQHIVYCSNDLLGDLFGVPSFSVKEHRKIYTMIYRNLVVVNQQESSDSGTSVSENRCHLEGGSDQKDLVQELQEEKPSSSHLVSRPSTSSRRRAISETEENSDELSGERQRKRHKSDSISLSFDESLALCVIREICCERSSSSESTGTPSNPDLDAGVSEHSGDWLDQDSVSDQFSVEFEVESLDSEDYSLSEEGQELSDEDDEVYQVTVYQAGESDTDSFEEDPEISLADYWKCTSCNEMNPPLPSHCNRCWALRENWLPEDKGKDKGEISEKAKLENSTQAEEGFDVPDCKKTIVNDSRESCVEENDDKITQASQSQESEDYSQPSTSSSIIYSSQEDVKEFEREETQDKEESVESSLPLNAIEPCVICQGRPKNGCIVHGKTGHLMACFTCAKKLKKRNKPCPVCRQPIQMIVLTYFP

MDMX = biological target: T1, MDMX (Homo sapiens, UniProt O15151); assay: Fluorescence polarization competition, F-pDI:MDMX; assay type: binding; details: for IC50, inhibition of F-pDI:MDMX interaction: fluorescence polarization, 10 nM F-pDI, 45 nM MDMX, Tris buffer, three technical replicates
T1 sequence (O15151 1-490): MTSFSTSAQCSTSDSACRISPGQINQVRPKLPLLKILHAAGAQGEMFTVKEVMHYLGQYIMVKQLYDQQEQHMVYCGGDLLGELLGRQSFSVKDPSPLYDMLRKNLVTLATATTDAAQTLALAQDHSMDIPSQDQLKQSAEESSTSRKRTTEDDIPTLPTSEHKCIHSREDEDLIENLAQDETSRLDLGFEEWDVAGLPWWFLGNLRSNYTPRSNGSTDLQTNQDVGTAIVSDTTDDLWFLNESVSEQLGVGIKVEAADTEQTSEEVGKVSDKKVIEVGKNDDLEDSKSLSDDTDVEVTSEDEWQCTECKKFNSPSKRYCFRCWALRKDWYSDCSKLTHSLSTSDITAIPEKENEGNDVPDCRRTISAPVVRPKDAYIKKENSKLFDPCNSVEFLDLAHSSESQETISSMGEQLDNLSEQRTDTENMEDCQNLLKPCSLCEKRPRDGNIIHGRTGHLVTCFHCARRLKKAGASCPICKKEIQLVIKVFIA
Outline: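 Competition fluorescence polarization with fluorescein-labeled pDI (p53 mimic) bound to MDMX, read at 489/515 nm. F-pDI:MDMX signal defined 0% inhibition and free F-pDI in Tris buffer 100%. Percent inhibition was taken from the change in polarization relative to F-pDI. IC50 came from Hill-fitted dose-response curves; three technical replicates.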

MM96L melanoma cells = assay: Cell toxicity, resazurin, MM96L; assay type: cell-based, human; details: p53 WT, 24 h, 0.25–32 μM peptide, mean ± SD, three independent experiments
Outline: (§1)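 5000 cells/well were exposed to serially diluted peptide (0.25–32 μM) for 24 h at 37 °C, 5% CO2. Viability was read by resazurin-to-resorufin fluorescence (ex 560, em 585 nm), with 0.1% Triton X-100 set as 100% toxicity and PBS as 0%. CC50 came from a Hill-slope saturation fit. Mean ± SD of three independent experiments on different days.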

[2] = Cell toxicity, resazurin, HaCaT; assay type: cell-based; details: human, HaCaT keratinocyte cells
Outline: (§2)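 Peptides serially diluted (0.25–32 μM) and incubated 24 h at 37 °C, 5% CO2 with 5000 cells/well. HEK293 was grown in DMEM and HaCaT in RPMI with 2 mM L-glutamine and 10 mM sodium pyruvate, both with 10% FBS and penicillin/streptomycin. Resazurin-to-resorufin fluorescence was read at 560/585 nm. Triton X-100 (0.1%) set 100% and PBS 0% toxicity. CC50 came from Hill-fitted curves; three independent experiments.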

MCF7 breast cancer cells = assay: Cell toxicity, resazurin, MCF7; assay type: cell-based, human; details: p53 WT, 24 h, 0.25–32 μM peptide, mean ± SD, three independent experiments
Outline: as §1

[3] = test system: HeLa cervical cancer cells; assay: Cell toxicity, resazurin, HeLa; assay type: cell-based, human; details: cervix, p53 WT (rep), 24 h, 0.25–32 μM peptide, mean ± SD, three independent experiments
Outline: as §1

[4] = test system: HCT116 colorectal cancer cells; assay: Cell toxicity, resazurin, HCT116; assay type: cell-based, human; details: p53 WT, 24 h, 0.25–32 μM peptide, mean ± SD, three independent experiments
Outline: as §1

[5] = Cell toxicity, resazurin, HEK293; assay type: cell-based; details: human, HEK293 embryonic kidney cells
Outline: as §2

[6] = Cell toxicity, resazurin, PBMCs; assay type: cell-based; details: human, peripheral blood mononuclear cells (PBMCs)
Outline: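 Heparinized blood from healthy donors was diluted 1:1 with PBS, separated on Ficoll-Paque (1400 rpm, 30 min) and the interface layer washed three times in PBS. Cells (5000/well) received serially diluted peptide (0.25–32 μM) for 24 h at 37 °C, 5% CO2, then a resazurin read at 560/585 nm. Triton X-100 (0.1%) set 100%, PBS 0%. CC50 came from a Hill fit; single experiment, three donors.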

RBC hemolysis = assay type: cell-based; details: human, red blood cells (RBCs), 0.25% v/v
Outline: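 Donor RBCs were pelleted (4000 rpm, 1 min) and washed three times in PBS. Peptides diluted in PBS (0.25–32 μM) were incubated with RBCs (0.25% v/v final) for 1 h at 37 °C. After pelleting, supernatant A415 gave released hemoglobin. Triton X-100 (0.1% final) set 100% and PBS 0% hemolysis. Single experiment, RBCs from three donors.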

MM96L cells = assay: Live-cell confocal microscopy, intracellular location, MM96L; assay type: cell-based, human; details: spinning disc confocal, serum-free media, 1 and 4 μM cPF4PD-A488, 6 μM PF4P_pDI-A488, 1 μM cPF4Pext_pDI-A488
Outline: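 MM96L cells were grown in RPMI with 2 mM L-glutamine, 10 mM sodium pyruvate and 10% FBS, and plated at 16 000 per chamber-slide well overnight (37 °C, 5% CO2). Cells were washed into serum-free medium and stained with MitoTracker Red (100 nM final, 5 min). Medium was then replaced with Alexa Fluor 488-labeled peptide in serum-free medium. Cells were imaged live over time at 37 °C, 5% CO2.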

p53:MDM2 = details: read-out: inhibition of p53:MDM2; previously reported; cited from earlier work
[7] = test system: panel of cancerous and noncancerous cell lines, PBMCs and RBCs; assay: Cytotoxic activity across the panel of cell lines; assay type: cell-based, human; details: 24 h, resazurin (RBC 1 h hemolysis)
Outline: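 Cell lines and PBMCs (Ficoll-separated from PBS-diluted heparinized blood, PBS-washed) were read by 24 h resazurin fluorescence; PBMC data came from one experiment with three donors. RBCs were washed in PBS, then incubated at 0.25% v/v with peptide in PBS for 1 h at 37 °C. After pelleting, supernatant A415 gave hemoglobin release, with 0.1% Triton X-100 as 100% and PBS as 0%.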

MDA-MB-231 cells [8] = assay: Internalization of labeled peptides, flow cytometry, MDA-MB-231; assay type: cell-based, human; details: read-out: FC50 (peptide concentration to detect fluorescence in 50% of cells), MDA-MB-231, 1 h, serum free medium, 0.06–2 μM labeled peptide, 10 000 cells, at least two independent experiments
Outline: (§3)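 Cells were grown in DMEM with 10% FBS and seeded at 10^5 per well overnight (37 °C, 5% CO2). Serial dilutions of Alexa Fluor 488-labeled peptide in serum-free medium were added for 1 h, then cells were harvested. Flow cytometry used ex 488 nm/em 530/30 nm at 330 V, and readings were repeated after Trypan Blue quench (0.02% w/v final). % fluorescent cells was taken above the no-peptide threshold, and FC50 was fitted by Hill equation.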

MCF7 cells = assay: Internalization of labeled peptides, flow cytometry, MCF7; assay type: cell-based, human; details: read-out: FC50 (peptide concentration to detect fluorescence in 50% of cells), MCF7, 1 h, serum free medium, 0.06–2 μM labeled peptide, 10 000 cells, at least two independent experiments
Outline: as §3

MDA-MB-231 cells [9] = assay: Live-cell confocal microscopy, intracellular location, MDA-MB-231; assay type: cell-based, human; details: spinning disc confocal, serum-free media, 4 μM (sub-lethal)

Row | Compound | remaining at 24 h, 50 μM [1] [%] | CC50, MM96L (MM96L melanoma cells) [µM] | CC50 at 24 h [2] [µM] | CC50, MCF7 (MCF7 breast cancer cells) [µM] | CC50, HeLa [3] | CC50, HCT116 [4] [µM] | CC50 at 24 h [5] [µM] | CC50 at 24 h [6] [µM] | HC50 at 1 h (RBC hemolysis) [µM] | intracellular location, MM96L (MM96L cells) | further results
1 | LQAPLTFEHYWALLTSGGSGGAPLYKKIIKKLLES-NH2 [PF4P_pDI] | 60 | 13.2 ± 0.7 | 17.1 ± 1.6 | >32 | >32 µM | 25.5 ± 2.1 | 27.5 ± 2.3 | > 32 | > 64 | – | inhibition at 0.001 µM (MDM2; read-out: inhibition of F-pDI binding to MDM2): > 50%; inhibition at 0.001 µM (MDMX; read-out: inhibition of F-pDI binding to MDMX): > 50%
2 | A488 LQAPLTFEHYWALLTSGGXGGAPLYKKIIKKLLES* [PF4P_pDI-A488] | – | – | – | – | – | – | – | – | – | enter directly into the cell cytoplasm | –
4 | APLYKKIIKKLLES-NH2 [PF4P] | – | >32 | > 32 | >32 | >32 µM | – | > 32 | > 32 | > 64 | – | cytotoxic activity against the tested cells [7]: not active against any of the tested cells
5 | CC[C@H](C)[C@@H]1NC(=O)[C@H](CCCCN)NC(=O)[C@H](CCCCN)NC(=O)[C@H](Cc2ccc(O)cc2)NC(=O)[C@H](CC(C)C)NC(=O)[C@@H]2CCCN2C(=O)CNC(=O)CNC(=O)[C@@H](N)CSSC[C@@H](C(=O)N[C@@H](CCC(=O)O)C(=O)N[C@@H](CO)C(N)=O)NC(=O)[C@H](CC(C)C)NC(=O)[C@H](CCCCN)NC(=O)[C@H](CCCCN)NC(=O)[C@H]([C@@H](C)CC)NC(=O)[C@H]([C@@H](C)CC)NC(=O)[C@H](CCCCN)NC(=O)[C@H](CCCCN)NC(=O)[C@H](Cc2ccc(O)cc2)NC(=O)[C@H](CC(C)C)NC(=O)[C@@H]2CCCN2C(=O)[C@H](C)NC(=O)CNC(=O)CNC(=O)[C@H](CO)NC(=O)CNC(=O)CNC(=O)[C@H](CO)NC(=O)[C@H](CCC(=O)O)NC(=O)[C@H](CC(C)C)NC(=O)[C@H](CC(C)C)NC(=O)[C@H](CCCCN)NC(=O)[C@H](CCCCN)NC(=O)[C@H]([C@@H](C)CC)NC1=O [cPF4PD] (H-CGGPLYKKIIKKLLESGGSGGAPLYKKIIKKLCES-NH2; disulfide 1-33) | ~75 | – | 9.1 ± 0.7 | – | – | – | > 32 | 9.1 ± 1.3 | > 64 | – | IC50, inhibition of F-pDI:MDM2 interaction (MDM2): did not inhibit; IC50, inhibition of F-pDI:MDMX interaction (MDMX): did not inhibit
6 | A488 GCGGPLYKKIIKKLLESIIKKGGXGGSGGLTFEHYWAQLTGGC* (disulfide) [cPF4Pext_pDI-A488] | – | – | – | – | – | – | – | – | – | enter directly into the cell cytoplasm | –
7 | CQAPLYKKIIKKLLESGGSGGAPLYKKIIKKLLCES* A488 (sidechain bridge or staple) [cPF4PD-A488] | – | – | – | – | – | – | – | – | – | enter directly into the cell cytoplasm | EC50 (MDA-MB-231 cells [8]): 160 nM; EC50 (MCF7 cells): 650 nM; intracellular location, MDA-MB-231 (MDA-MB-231 cells [9]): entry of the labeled peptide into the cytoplasm was observed within two hours
8 | CGGPLYKKIIKKLLESIIKKGGSGGSGGLTFEHYWAQLTGGC-NH2 (disulfide 1-42) [cPF4Pext_pDI] | – | 2.5 ± 0.1 | 7.2 ± 0.3 | 18.6 ± 2.0 | ∼32 ± 5 μM | 11.7 ± 0.9 | 19.1 ± 0.5 | 4.3 ± 0.4 | > 64 | – | IC50 (MDMX): 80 nM
9 | LQAPLYKKIIKKLLESGGSGGAPLYKKIIKKLLES-NH2 [PF4PD] | 20 | 1.6 ± 0.1 | 4.3 ± 0.2 | 17.6 ± 2.0 | 17.2 ± 2.2 µM | 4.8 ± 0.8 | 13.7 ± 2.2 | 14 ± 0.9 | > 64 | – | IC50, inhibition of F-pDI:MDM2 interaction (MDM2): did not inhibit; IC50, inhibition of F-pDI:MDMX interaction (MDMX): did not inhibit
